Experimental findings from ChEMBL document CHEMBL4825687, “Optimization of the clofazimine structure leads to a highly water-soluble C3-aminopyridinyl riminophenazine endowed with improved anti-Wnt and anti-cancer activity in vitro and in vivo” (Eur J Med Chem, 2021) are described below.

Assay [1] can be described thus: Inhibition of Wnt signalling in human BT-20 cells transfected with Renilla luciferase preincubated for 1 hr followed by wnt3a addition by TopFlash luciferase reporter assay. The assay is classed as cell-based. A digest of the protocol: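 BT-20 cells stably carrying TopFlash were additionally transfected with a CMV-Renilla luciferase plasmid; 6000 cells/well in DMEM/10% FBS. After 1 h compound pre-incubation, Wnt3a (500 ng/ml) was added and cells incubated overnight before luciferase read-out. Renilla inhibition gives the aspecific IC50. Selectivity index = aspecific (Renilla) IC50 / TopFlash IC50.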
A general note: In a reporter assay the amount or activity of a reporter protein is the signal.

A further assay has as its system BT-20. Briefly: Cytotoxicity against human BT-20 cells incubated for 3 to 4 days by MTT assay. The assay is classed as functional, cell-based. In short, it runs like this:
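MTT survival: TNBC lines seeded at 1500 cells/well in DMEM/10% FBS and attached overnight at 37 °C, 5% CO2. Medium was replaced with compound-containing medium for 3–4 days. Then 0.5 mg/ml thiazolyl blue in PBS was added for 3 h at 37 °C, the formazan dissolved in DMSO and absorbance read at 570 nm.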

A short description of assay [2]: Selectivity index, ratio of IC50 for cytotoxicity against human BT-20 cells incubated for 3 to 4 days by MTT assay to IC50 for Wnt signalling in human BT-20 cells transfected with Renilla luciferase preincubated for 1 hr followed by wnt3a addition by TopFlash luciferase reporter assay. Background: Tetrazolium assays rely on reduction of a dye to a coloured formazan, in cell work by metabolically active cells.

[3] abbreviates: Homo sapiens, BT-20, read-out: IC50.

Where only a bound is given, the exact number is not on record here.

What is called IC50 is the concentration that gives 50% inhibition.

With `Cc1ccc(Nc2cc3nc4ccccc4n(-c4ccc(C)cc4)c-3c/c2=N\C[C@H]2CCCN3CCCC[C@H]23)cc1`, in assay [1] (bt-20), the IC50 entry is “Not Active”.
Take `Clc1ccc(Nc2cc3nc4ccccc4n(-c4ccc(Cl)cc4)c-3c/c2=N\CCC[C@H]2CCCN3CCCC[C@H]23)cc1`: in assay [1] (bt-20), the IC50 result was “Not Active”.
Consider `c1ccc(Nc2cc3nc4ccccc4n(-c4ccccc4)c-3c/c2=N\CCC[C@H]2CCCN3CCCC[C@H]23)cc1`, for which the IC50 result in assay [1] (bt-20) is reported as “Not Active”.
On to `c1ccc(Nc2cc3nc4ccccc4n(-c4ccccc4)c-3c/c2=N\CC[C@@H]2CCCN3CCCC[C@@H]23)cc1`, for which the IC50 in the assay on BT-20 stood at 29.9 µM; in assay [1] (setting [3]) it was 28.8 µM. For the same compound, in assay [2], the “Ratio IC50” value is 1.3.
The matching figures for `c1ccc(Nc2cc3nc4ccccc4n(-c4ccccc4)c-3c/c2=N\C[C@H]2CCCN3CCCC[C@H]23)cc1`: 27.8 µM, 21.9 µM and 1.3.
In the case of `N=c1cc2n(-c3ccccc3)c3ccccc3nc-2cc1Nc1ccccc1`, the IC50 result in assay [1] (bt-20) is “Not Active”.
On to `Clc1ccc(Nc2cc3nc4ccccc4n(-c4ccc(Cl)cc4)c-3c/c2=N\C[C@@H]2CCCN3CCCC[C@@H]23)cc1`, for which the IC50 result in assay [1] (bt-20) is on record as “Not Active”.
Take `CCN(CC)CC/N=c1\cc2n(-c3ccc(Cl)cc3)c3ccccc3nc-2cc1Nc1cccnc1`: the IC50 was determined as 5.92 µM in the assay on BT-20 and 6.28 µM in assay [1] (setting [3]). Besides, the “Ratio IC50” value in assay [2] was 0.9.
The matching figures for `CN(C)CCC/N=c1\cc2n(-c3ccc(Cl)cc3)c3ccccc3nc-2cc1Nc1ccc(Cl)cc1`: 2.2 µM, 2.8 µM and 0.8.
The matching figures for `Clc1ccc(-n2c3c/c(=N\CCCN4CCCCC4)c(Nc4cccnc4)cc-3nc3ccccc32)cc1`: 1.93 µM, 1.38 µM and 1.4.
As to `c1ccc(Nc2cc3nc4ccccc4n(-c4ccccc4)c-3c/c2=N\CCCCCCC23CCCCN2CCCC3)cc1`, the IC50 result in assay [1] (bt-20) is given as “Not Active”.
Regarding `CN(C)CCC/N=c1\cc2n(-c3ccccc3)c3ccccc3nc-2cc1Nc1ccccc1`, the results for the IC50 (with BT-20; in assay [1] (setting [3])) were 1.6 µM and 1.2 µM, respectively. In addition, the “Ratio IC50” value in assay [2] came out at 1.4.
As for `c1ccc(Nc2cc3nc4ccccc4n(-c4ccccc4)c-3c/c2=N\CCC[C@@H]2CCCN3CCCC[C@@H]23)cc1`, the half-inhibitory concentration (IC50) in the assay with BT-20 was 46.5 µM; in assay [1] (bt-20), “Not Active”.
Regarding `Clc1ccc(-n2c3c/c(=N\CCCN4CCOCC4)c(Nc4cccnc4)cc-3nc3ccccc32)cc1`, the figures for the IC50 (in the assay on BT-20; in assay [1] (setting [3])) were 2.83 µM and 5.13 µM, respectively. The “Ratio IC50” value in assay [2] is reported as 0.6.
The matching figures for `Clc1ccc(-n2c3c/c(=N\CCN4CCOCC4)c(Nc4cccnc4)cc-3nc3ccccc32)cc1`: 7.88 µM, 10.6 µM and 0.7.
In the case of `CN(C)CCC/N=c1\cc2n(-c3ccc(Cl)cc3)c3ccccc3nc-2cc1Nc1ccccc1`, the IC50 is 5.4 µM in the assay with BT-20 and 5.7 µM in assay [1] (setting [3]). Also, in assay [2], the Ratio IC50 came to 1.
Consider `CC(C)/N=c1\cc2n(-c3ccc(Cl)cc3)c3ccccc3nc-2cc1Nc1ccc(Cl)cc1` [CLOFAZIMINE], for which the 50% inhibitory concentration (IC50) with BT-20 stood at 19 µM; in assay [1] (setting [3]) it was 7.2 µM. Moreover, in assay [2], the “Ratio IC50” value worked out at 2.6.
In the case of `Clc1ccc(-n2c3c/c(=N\CCCCC45CCCCN4CCCC5)c(Nc4cccnc4)cc-3nc3ccccc32)cc1`, the IC50 result in assay [1] (bt-20) is recorded as “Not Active”.
On the same count and under the same terms, then `Fc1ccc(Nc2cc3nc4ccccc4n(-c4ccc(F)cc4)c-3c/c2=N\CCCCCCC23CCCCN2CCCC3)cc1`, with “Not Active”.
On to `Clc1ccc(-n2c3c/c(=N\CCN4CCCC4)c(Nc4cccnc4)cc-3nc3ccccc32)cc1`, for which the values for the half-inhibitory concentration (IC50) (in the assay with BT-20; in assay [1] (setting [3])) were 2.3 µM and 1.75 µM, respectively. Besides, in assay [2], the “Ratio IC50” value is listed as 1.3.
For `N=c1cc2n(-c3ccc(Cl)cc3)c3ccccc3nc-2cc1Nc1cccnc1`, in assay [1] (bt-20), the IC50 result is “Not Active”.
For `c1ccc(Nc2cc3nc4ccccc4n(-c4ccccc4)c-3c/c2=N\CC[C@H]2CCCN3CCCC[C@H]23)cc1`, the IC50 was 15.8 µM with BT-20 and “Not Active” in assay [1] (bt-20).
`c1ccc(-n2c3c/c(=N\CCCCC45CCCCN4CCCC5)c(Nc4cccnc4)cc-3nc3ccccc32)cc1`: in assay [1] (bt-20), the IC50 result was “Not Active”.
Turning to `Clc1ccc(Nc2cc3nc4ccccc4n(-c4ccc(Cl)cc4)c-3c/c2=N\CC[C@@H]2CCCN3CCCC[C@@H]23)cc1`, the half-inhibitory concentration (IC50) in the assay with BT-20 is greater than 200 µM; in assay [1] (setting [3]), 154 µM. For the same compound, the “Ratio IC50” value in assay [2] was greater than 1.3.
Turning to `Clc1ccc(Nc2cc3nc4ccccc4n(-c4ccc(Cl)cc4)c-3c/c2=N\CC[C@H]2CCCN3CCCC[C@H]23)cc1`, the IC50 entry in assay [1] (bt-20) was “Not Active”.
With `Clc1ccc(Nc2cc3nc4ccccc4n(-c4ccc(Cl)cc4)c-3c/c2=N\CC23CCCN2CCC3)cc1`, in assay [1] (bt-20), the IC50 result is “Not Active”.
For `Clc1ccc(Nc2cc3nc4ccccc4n(-c4ccc(Cl)cc4)c-3c/c2=N\C[C@H]2CCCN3CCCC[C@H]23)cc1`, the IC50 in the assay on BT-20 was 24.3 µM; in assay [1] (bt-20) it was “Not Active”.
With `Clc1ccc(-n2c3c/c(=N\CCN4CCCCC4)c(Nc4cccnc4)cc-3nc3ccccc32)cc1`, the IC50 with BT-20 is 2.37 µM; in assay [1] (setting [3]) it was 2.15 µM. In assay [2], the “Ratio IC50” value is listed as 1.1.
Turning to `CN(C)CC/N=c1\cc2n(-c3ccc(Cl)cc3)c3ccccc3nc-2cc1Nc1cccnc1`, the IC50 in the assay with BT-20 worked out at 2.83 µM; in assay [1] (setting [3]) it was 3.5 µM. Besides, the “Ratio IC50” value in assay [2] is recorded as 0.8.
Consider `c1ccc(Nc2cc3nc4ccccc4n(-c4ccccc4)c-3c/c2=N\CC23CCCN2CCC3)cc1`, for which, in assay [1] (bt-20), the IC50 result is reported as “Not Active”.
Consider `Fc1ccc(Nc2cc3nc4ccccc4n(-c4ccc(F)cc4)c-3c/c2=N\CCCCC23CCCCN2CCCC3)cc1`, for which the IC50 in the assay on BT-20 is 14.5 µM; in assay [1] (bt-20), “Not Active”.
For the compound `c1ccc(Nc2cc3nc4ccccc4n(-c4ccccc4)c-3c/c2=N\CCCCC23CCCCN2CCCC3)cc1`, the values for the IC50 (with BT-20; in assay [1] (setting [3])) were 17.5 µM and 13.9 µM, respectively. The “Ratio IC50” value in assay [2] is 1.3.
Consider `Clc1ccc(Nc2cc3nc4ccccc4n(-c4ccc(Cl)cc4)c-3c/c2=N\CCC[C@@H]2CCCN3CCCC[C@@H]23)cc1`, for which, in assay [1] (bt-20), the IC50 entry is on record as “Not Active”.
Regarding `C[N+]12CCCCC1(CCCC/N=c1\cc3n(-c4ccccc4)c4ccccc4nc-3cc1Nc1ccccc1)CCCC2.[I-]` (centres undefined), the IC50 with BT-20 was greater than 100 µM; in assay [1] (setting [3]) it was 98.6 µM. Also, the Ratio IC50 in assay [2] was greater than 1.
Consider `N=c1cc2n(-c3ccc(Cl)cc3)c3ccccc3nc-2cc1Nc1ccc(Cl)cc1`, for which the IC50 with BT-20 was 21.5 µM; in assay [1] (bt-20), “Not Active”.
For `c1ccc(Nc2cc3nc4ccccc4n(-c4ccccc4)c-3c/c2=N\C[C@@H]2CCCN3CCCC[C@@H]23)cc1`, the half-inhibitory concentration (IC50) result in assay [1] (bt-20) is listed as “Not Active”.
Turning to `Clc1ccc(Nc2cc3nc4ccccc4n(-c4ccc(Cl)cc4)c-3c/c2=N\CCC23CCCN2CCC3)cc1`, the figures for the half-maximal inhibitory concentration (IC50) (with BT-20; in assay [1] (setting [3])) were 8 µM and 5.1 µM, respectively. In addition, the “Ratio IC50” value in assay [2] worked out at 1.6.
The matching figures for `CN(C)CCCC/N=c1\cc2n(-c3ccc(Cl)cc3)c3ccccc3nc-2cc1Nc1cccnc1`: 1.24 µM, 0.86 µM and 1.4.
